Measurements published in ChEMBL document CHEMBL3124843, “Synthesis, cytostatic, antimicrobial, and anti-HCV activity of 6-substituted 7-(het)aryl-7-deazapurine ribonucleosides” (J Med Chem, 2014).
The source made the active and inactive calls. The rule behind the calls is not given here.

Tests used:
[1] = Cytotoxicity against human HuH7 cells infected with Hepatitis C virus subtype 2a; format: cell-based, Huh-7
Hepatitis C virus [2] = assay: Antiviral activity against Hepatitis C virus subtype 2a infected in human HuH7 cells; format: functional, organism-based, Hepacivirus hominis; conditions: genotype 2a, Huh-7
[3] = Cytotoxicity against human HuH7 cells infected with Hepatitis C virus subtype 1b; format: cell-based, Huh-7
Hepatitis C virus [4] = assay: Antiviral activity against Hepatitis C virus subtype 1b infected in human HuH7 cells; format: functional, organism-based, Hepacivirus hominis; conditions: genotype 1b, Huh-7
Candida tropicalis = assay: Antifungal activity against Candida tropicalis after 48 hrs; format: functional, organism-based
Pichia kudriavzevii = assay: Antifungal activity against Candida crusei after 48 hrs; format: functional, organism-based
Candida parapsilosis = assay: Antifungal activity against Candida parapsilosis after 48 hrs; format: functional, organism-based
Candida albicans = assay: Antifungal activity against Candida albicans after 48 hrs; format: functional, organism-based
Pseudomonas aeruginosa [5] = assay: Antibacterial activity against multi-resistant Pseudomonas aeruginosa A/16575 after 24 hrs; format: functional, organism-based
Escherichia coli [6] = assay: Antibacterial activity against multi-resistant Escherichia coli C/16702 after 24 hrs; format: functional, organism-based
[7] = test system: Staphylococcus haemolyticus; assay: Antibacterial activity against methicillin-resistant Staphylococcus haemolyticus A/16568 after 24 hrs; format: functional, organism-based
Staphylococcus aureus [8] = assay: Antibacterial activity against methicillin-resistant Staphylococcus aureus MRSA 4591 after 24 hrs; format: functional, organism-based
Pseudomonas aeruginosa [9] = assay: Antibacterial activity against Pseudomonas aeruginosa CCM 3955 after 24 hrs; format: functional, organism-based
Escherichia coli [10] = assay: Antibacterial activity against Escherichia coli CCM 3954 after 24 hrs; format: functional, organism-based
Staphylococcus aureus [11] = assay: Antibacterial activity against Staphylococcus aureus CCM 3953 after 24 hrs; format: functional, organism-based
Enterococcus faecalis = assay: Antibacterial activity against Enterococcus faecalis CCM 4224 after 24 hrs; format: functional, organism-based
[12] = Antiproliferative activity against human HeLaS3 cells after 72 hrs by XTT assay; format: functional, cell-based; conditions: HeLa S3, 72 h
Summary of the method: (§1)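 Antiproliferative test on HL-60 promyelocytic leukemia and HeLa S3 cervical carcinoma cells growing in liquid suspension.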

HL-60 = assay: Antiproliferative activity against human HL60 cells after 72 hrs by XTT assay; format: functional, cell-based; conditions: HL-60, 72 h; summary of the method: as §1
HepG2 = assay: Antiproliferative activity against human HepG2 cells after 72 hrs by XTT assay; format: functional, cell-based; conditions: HepG2, 72 h
MRC5 = assay: Cytostatic activity against human MRC5 cells after 72 hrs by MTT assay; format: ADME, cell-based; conditions: MRC5, 72 h
Summary of the method: (§2)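 IC50 is the concentration that cuts cell growth by 50%, read by quantitative metabolic MTT staining after a 3-day treatment. The resistant sublines were made by raising the concentration of the cytotoxic drug step by step. CEM-DNR-bulk (daunorubicin-selected) stably overexpresses mrp-1. K562-TAX (paclitaxel-selected) expresses only mdr-1. HCT116p53−/− carries null p53 alleles. BJ and MRC-5 are nonmalignant fibroblasts.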

BJ = assay: Cytostatic activity against human BJ cells after 72 hrs by MTT assay; format: ADME, cell-based; summary of the method: as §2
HCT-116 [13] = assay: Cytostatic activity against p53-deficient human HCT116 cells after 72 hrs by MTT assay; format: functional, cell-based; conditions: HCT-116, 72 h; summary of the method: as §2
HCT-116 [14] = assay: Cytostatic activity against human HCT116 cells after 72 hrs by MTT assay; format: functional, cell-based; conditions: HCT-116, 72 h; summary of the method: as §2
A549 = assay: Cytostatic activity against human A549 cells after 72 hrs by MTT assay; format: functional, cell-based; conditions: A549, 72 h; summary of the method: as §2
K562 [15] = assay: Cytostatic activity against paclitaxel-resistant human K562 cells after 72 hrs by MTT assay; format: functional, cell-based; conditions: K562, 72 h; summary of the method: as §2
K562 [16] = assay: Cytostatic activity against human K562 cells after 72 hrs by MTT assay; format: functional, cell-based; conditions: K562, 72 h; summary of the method: as §2
[17] = Cytostatic activity against human CEM-DNR-bulk cells after 72 hrs by MTT assay; format: functional, cell-based; summary of the method: as §2
CCRF-CEM = assay: Cytostatic activity against human CCRF-CEM cells after 72 hrs by MTT assay; format: functional, cell-based; summary of the method: as §2

Row | Compound | CC50 [1] [µM] | EC50 (Hepatitis C virus [2]) [µM] | CC50 [3] [µM] | EC50 (Hepatitis C virus [4]) [µM] | Activity (Candida tropicalis) | Activity (Pichia kudriavzevii) | Activity (Candida parapsilosis) | Activity (Candida albicans) | Activity (Pseudomonas aeruginosa [5]) | Activity (Escherichia coli [6]) | Activity [7] | Activity (Staphylococcus aureus [8]) | Activity (Pseudomonas aeruginosa [9]) | Activity (Escherichia coli [10]) | Activity (Staphylococcus aureus [11]) | Activity (Enterococcus faecalis) | IC50 [12] [µM] | IC50 (HL-60) [µM] | IC50 (HepG2) [µM] | IC50 (MRC5) [µM] | other results
1 | COc1nc(N)nc2c1c(-c1cc3ccccc3o1)cn2[C@@H]1O[C@H](CO)[C@@H](O)[C@H]1O | > 44 | 20.7 | > 44 | 8.98 | inactive | inactive | inactive | inactive | inactive | inactive | inactive | inactive | inactive | inactive | inactive | inactive | > 20 | > 20 | > 20 | 22.7 | IC50 (BJ): 25.6 µM; IC50 (HCT-116 [13]): > 20 µM; IC50 (HCT-116 [14]): > 20 µM; IC50 (A549): > 20 µM; IC50 (K562 [15]): 15.5 µM; IC50 (K562 [16]): 14.6 µM; IC50 [17]: 16.7 µM; IC50 (CCRF-CEM): 12.7 µM
2 | CN(C)c1ncnc2c1c(-c1ccoc1)cn2[C@@H]1O[C@H](CO)[C@@H](O)[C@H]1O | > 44 | > 44 | > 44 | 7.88 | inactive | inactive | inactive | inactive | inactive | inactive | inactive | inactive | inactive | inactive | inactive | inactive | 9.06 | 1.16 | 12.5 | > 100 | IC50 (BJ): 99.2 µM; IC50 (HCT-116 [13]): > 20 µM; IC50 (HCT-116 [14]): > 20 µM; IC50 (A549): > 20 µM; IC50 (K562 [15]): 14.9 µM; IC50 (K562 [16]): 1.54 µM; IC50 [17]: > 20 µM; IC50 (CCRF-CEM): 13.3 µM
3 | Cc1ncnc2c1c(Br)cn2[C@@H]1O[C@H](CO)[C@@H](O)[C@H]1O | 28.2 | 20.7 | 35.6 | 12 | inactive | inactive | inactive | inactive | inactive | inactive | inactive | inactive | inactive | inactive | inactive | inactive | 13.8 | 7.24 | 5.55 | 24.4 | IC50 (BJ): > 100 µM; IC50 (HCT-116 [13]): 19.6 µM; IC50 (HCT-116 [14]): 15.7 µM; IC50 (A549): > 20 µM; IC50 (K562 [15]): 15.8 µM; IC50 (K562 [16]): > 20 µM; IC50 [17]: > 20 µM; IC50 (CCRF-CEM): 15 µM
4 | Cc1ncnc2c1c(-c1ccoc1)cn2[C@@H]1O[C@H](CO)[C@@H](O)[C@H]1O | > 44 | > 44 | > 44 | 4.43 | inactive | inactive | inactive | inactive | inactive | inactive | inactive | inactive | inactive | inactive | inactive | inactive | > 20 | > 15 | 5.32 | 98.3 | IC50 (BJ): 89.2 µM; IC50 (HCT-116 [13]): > 20 µM; IC50 (HCT-116 [14]): > 20 µM; IC50 (A549): > 20 µM; IC50 (K562 [15]): > 20 µM; IC50 (K562 [16]): > 20 µM; IC50 [17]: > 20 µM; IC50 (CCRF-CEM): > 20 µM
